Runt-SMMHC FRET: inhibitors of RUNX1 Runt–CBFb-SMMHC binding, primary screen, biochemical, FRET, Cerulean-Runt, Venus-CBFb-SMMHC, uHTS | Runt-related transcription factor 1 (Homo sapiens) + Core-binding factor subunit beta … | Cerulean-Runt/Venus-CBFb-SMMHC FRET ratio 530/480, 1 h | inhibition, % at 20 µM | 0.74% of 220,000 active | AID 1434, 2008;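 active = mean inhibition across duplicate retests at 20 µM reaching about 50%, limit read from the data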;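 note: inhibitors lower the FRET ratio by blocking Runt binding to CBFb-SMMHC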
Target sequence (Q01196 whole entry, looked up): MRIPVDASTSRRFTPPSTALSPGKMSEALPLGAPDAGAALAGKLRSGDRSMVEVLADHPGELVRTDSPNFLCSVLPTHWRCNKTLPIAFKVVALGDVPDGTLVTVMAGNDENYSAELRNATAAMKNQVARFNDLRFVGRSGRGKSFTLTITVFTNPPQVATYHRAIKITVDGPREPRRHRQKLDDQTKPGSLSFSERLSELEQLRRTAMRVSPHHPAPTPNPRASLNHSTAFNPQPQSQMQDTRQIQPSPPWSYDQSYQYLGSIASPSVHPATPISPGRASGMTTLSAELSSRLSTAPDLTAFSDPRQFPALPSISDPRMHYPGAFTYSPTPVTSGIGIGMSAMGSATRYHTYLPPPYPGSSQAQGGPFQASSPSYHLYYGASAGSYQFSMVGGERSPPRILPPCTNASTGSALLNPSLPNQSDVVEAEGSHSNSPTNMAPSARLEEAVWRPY
Target sequence (Q13951 whole entry, looked up): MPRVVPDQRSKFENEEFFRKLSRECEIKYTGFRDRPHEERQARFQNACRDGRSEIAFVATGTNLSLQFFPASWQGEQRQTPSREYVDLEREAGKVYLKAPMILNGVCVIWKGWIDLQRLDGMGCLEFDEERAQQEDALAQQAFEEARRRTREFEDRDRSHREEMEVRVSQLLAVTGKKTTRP
RanGTP-Imp inh: inhibitors of RanGTP-importin-beta interaction, primary screen, biochemical, FRET, CFP-Ran, YFP-importin-beta, homogeneous. inhibition, % (test concentration not listed). 1.1% of 300,000 active. Ran GTPase (GTP-bound) - importin-beta complex. cell-free CFP-Ran/YFP-importin-beta FRET ratio;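 active = more than half of the replicate wells show a fall in the fluorescence ratio signal beyond about 16%, limit read from the data, passing the limit was not always enough; inconclusive = exactly half of the replicate wells pass the set limit; inactive = fewer than half of replicates pass the limit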
Hck-Nef inh: inhibitors of Nef-activated human Hck kinase, primary screen, biochemical, Z-Lyte FRET, 384-well, Hck-YEEI. AID 463187, 2010. inhibition, % at 20 µM. Recombinant Hck-YEEI plus Nef, Z-Lyte FRET kinase assay. Tyrosine-protein kinase HCK (Homo sapiens), P08631. 0.68% of 220,000 active;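 active = Hck-Nef kinase inhibition above about 50%, limit read from the data; inactive = inhibition below that limit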
Runt-CBFb FRET: inhibitors of RUNX1 Runt–CBFb binding, primary screen, biochemical, FRET, Cerulean-Runt, Venus-CBFb, uHTS; 0.46% of 220,000 active; Runt-related transcription factor 1 (Homo sapiens) + Core-binding factor subunit beta …; AID 1496, 2009; Cerulean-Runt/Venus-CBFb FRET ratio 530/480, 1 h; inhibition, % at 20 µM;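 active = inhibition over about 50% at 20 µM in the single-dose screen, limit read from the data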
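test system = Cerulean-tagged RUNX1 Runt domain (FRET donor) fusion protein | reagent = Venus-CBFb binding partner, 100 nM | incubation = protein complex preformed 1 h, compound exposure 1 h, room temperature, dark | detection = FRET fluorescence | read-out basis = loss of energy transfer signal | controls = 5 µM unlabeled CBFb as full-inhibition high control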
CaV13 ICDI inh: Disruptors of the CACNA1D IQ motif to Ca2+-dependent inactivation inhibitor domain association, primary screening, Förster resonance energy transfer in intact living … | HEK cells, CFP/YFP FRET ICDI-IQ, plate reader, 10 min; percent FRET-ratio fall versus neutral wells | inhibition, % at 12.3 µM | 0.098% of 340,000 active | AID 743397;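 active = mean replicate inhibition of at least 30% and at least 1% of replicates passing that level; inconclusive = only one of the two criteria is met; inactive = neither criterion is met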
Numbers stand for hits; – = inactive; ? = inconclusive; · = not tested or not shown. Rows were chosen to be rich in hits. Some 1.5% of all compounds tested hit in one or more screens of this group.

SMILES	Runt-SMMHC FRET	RanGTP-Imp inh	Hck-Nef inh	Runt-CBFb FRET	CaV13 ICDI inh
CC(C)OCCCn1c(=NC(=O)c2cccs2)c(C#N)cc2c(=O)n3ccccc3nc21	81	103	–	77	–
CCc1ccc(-c2cn3nc(-c4ccccc4)cnc3n2)cc1	–	21.1	–	–	–
Cc1ccc2c(CC(=O)NCC3(N4CCOCC4)CCCCC3)coc2c1C	·	·	·	·	–
CCN1CCc2c(C#N)c(N3CCOCC3)nc(NCCO)c2C1	62.5	54.3	–	–	–
Oc1cccc(C=NCc2ccccc2)c1O	–	–	–	–	–
Nc1ccn([C@@H]2O[C@H](CNCc3cc(Cl)ccc3OCc3ccc(Cl)cc3)[C@@H](O)[C@H]2O)c(=O)n1	·	·	·	·	–
O=C(NNC(=O)c1ccc(O)cc1O)c1ccc(-c2ccccc2)cc1	·	?	·	·	–
Cc1ccc(N/C=C2/Sc3ccccc3NC2=O)cc1	–	–	–	–	–
CC(C)CC(=O)N1CCN(C(=O)c2ccc(F)cc2)CC1	·	–	·	·	–
CN(c1ccc(C(=O)N/N=C/c2cccc([N+](=O)[O-])c2)cc1)S(=O)(=O)c1ccccc1	·	28	·	·	–
Cn1cc(/C=N\NC(=O)C2COc3ccccc3O2)c2ccccc21 (centres undefined)	–	–	–	–	–
CCCn1c(NC(=O)CCS(=O)(=O)c2ccc(C)cc2)nc2ccccc21	·	·	·	·	–
Cc1cccc2cc3c(NC(=O)c4ccccn4)nn(C)c3nc12	–	35	–	57	·
Cc1cc(C)c2c(NC(=O)CCl)nn(C)c2n1	–	–	–	–	–
COc1ccc(Nc2cc(Cl)nc(N)n2)cc1OC	–	18.2	–	–	–
Cc1cc(C)c(C#N)c(SCc2nc3ccccc3[nH]2)n1	–	19.4	–	–	·
O=C1c2cccc(OCC(=O)N3CCCc4ccccc43)c2CCN1Cc1ccc(F)cc1	–	–	–	–	–
CNc1oc(/C=C/c2ccccc2)nc1C#N	84.2	–	–	–	–
COc1ccc(OC)c(NC(=O)c2cc3oc4ccccc4c3cc2O)c1	96	–	–	–	–
O=c1[nH]c(Nc2ccc(F)cc2)cc2ccccc12	–	54	–	–	–
Cc1ccccc1Nc1cc2ccccc2c(=O)[nH]1	–	17	–	–	·
COC(=O)[C@]1(C)N[C@H](CN(C)S(=O)(=O)c2ccc(C)cc2)[C@@H]2C(=O)N(Cc3ccccc3)C(=O)[C@@H]21	·	·	·	·	–
CCC(c1nnnn1-c1ccc2c(c1)OCCO2)N1CCN(c2ncccc2C(F)(F)F)CC1 (centres undefined)	·	·	·	·	–
Nc1ccc2[nH]ncc2c1	57	?	–	–	–
CCCC(=O)NC(Nc1ccccc1F)C(Cl)(Cl)Cl (centres undefined)	–	–	–	67.0	·
SMILES	Runt-SMMHC FRET	RanGTP-Imp inh	Hck-Nef inh	Runt-CBFb FRET	CaV13 ICDI inh
Oc1ccc(Nc2nc(N3CCCC3)c3ccccc3n2)cc1	70.9	–	–	–	–
CCn1nc(NC(=O)c2ccco2)c2cc3cc(C)ccc3nc21	84.0	54.4	–	–	–
COc1ccc2nc(Nc3sc4c(c3C(N)=O)CCCC4)sc2c1	67	·	–	–	–
COc1ccccc1CNC(=O)[C@H](Cc1c[nH]c2ccccc12)NC(=O)[C@@H]1Cc2ccccc2CN1	·	–	·	·	·
CCN1CCc2c(C#N)c(N3CCOCC3)nc(NCc3ccccc3)c2C1	58.1	27.8	–	–	·
CCOCCCNC(=S)N1CCCN(c2nc3c(C)c(C)ccc3cc2C#N)CC1	·	51	–	·	–
CC(=O)Nc1ccc(OCCCNC(=O)c2c(-c3ccccc3)noc2C)cc1	–	?	–	–	–
CCCCCCNC(=O)C(C#N)c1nc2ccccc2nc1N1CCCC1 (centres undefined)	–	24.5	–	–	·
CCOCCCn1c(=NC(C)=O)c(C#N)cc2c(=O)n3cccc(C)c3nc21	88	123	–	59	–
O=C(Nc1cccc(-c2nc3ccccc3s2)c1)c1cc(=O)c2ccccc2o1	–	–	52.6	–	–
O=C(O)c1[nH]c2ccccc2c1C(c1ccccc1)c1c(C(=O)O)[nH]c2ccccc12	·	–	·	·	–
CC(C)OC(=O)c1sc2nc(-c3ccccc3)ccc2c1N	–	20	–	–	–
CCCN(CCC)c1nc2ccccc2nc1C(C#N)C(=O)OC(C)COC (centres undefined)	·	23.1	–	·	·
CCOC(=O)c1ccc(N2N=C(C)/C(=C/C=C/c3ccco3)C2=O)cc1	–	–	–	–	–
CC1C/C(=C/c2ccco2)C(=O)/C(=C/c2ccco2)C1 (centres undefined)	–	–	66.6	–	·
COc1ccc(C2C(C#N)=C(N)Oc3cc(O)ccc32)cc1C (centres undefined)	·	67.1	·	·	–
O=C1NC(=S)SC1=Cc1cc(Br)ccc1O	·	·	·	·	–
NC(=O)c1c(NC(=O)Cc2ccccc2)sc2c1CCN(Cc1ccccc1)C2	·	134	·	·	40
CC1CCc2c(sc3ncn4c(SCC(=O)NCc5ccco5)nnc4c23)C1 (centres undefined)	–	–	–	–	–
O=C1C=CC(=O)N1c1cccc(-c2ccccc2)c1	73.2	–	–	–	–
Cc1c(CN2CCc3c([nH]c4ccccc34)C2CC(C)C)cnn1C (centres undefined)	–	34.6	–	–	–
CCn1cnc2cc(NCc3ccc(Br)cc3)ccc21	·	?	·	·	–
COc1ccc(C2C(C#N)=C(N)Oc3cc(O)ccc32)cc1OC (centres undefined)	–	55.7	–	–	·
CCOc1ncccc1C(=O)Nc1cc(S(=O)(=O)N2CCCCCC2)ccc1OC	·	·	·	·	–
CC1CCc2sc3ncn4nc(C(=O)NCc5ccco5)nc4c3c2C1 (centres undefined)	–	120	–	–	–
SMILES	Runt-SMMHC FRET	RanGTP-Imp inh	Hck-Nef inh	Runt-CBFb FRET	CaV13 ICDI inh
CC(C)(C)OC(=O)N[C@@H](C(=O)OC(C)(C)C)c1ccc2c(c1)OCO2	·	·	·	·	–
CCCCC1=CC2=CC(=O)C(C)(OC(=O)c3cnc4ccccc4n3)C(=O)C2=CO1 (centres undefined)	–	–	65.5	–	·
O=S(=O)(SC1=NCCN1)c1ccccc1	·	·	·	·	–
CCCC(=O)Nc1nn(C)c2nc3c(C)cccc3cc12	–	31	–	–	·
CCc1cc(-c2nnn(CCC3COCCO3)c2CC)cc(CC)c1-c1cn(CCc2c[nH]c3ccccc23)nn1 (centres undefined)	·	·	·	·	–
C=CCn1c(Sc2nnc(C)s2)nc2c1c(=O)[nH]c(=O)n2C	–	–	–	–	–
COc1ccc(-c2cc(C(F)(F)F)c3c(n2)sc2c(O)cc(=O)[nH]c23)c(OC)c1	–	–	–	–	–
CCOC(=O)C1=C(COC(=O)c2cccc(NC(C)=O)c2)NC(=O)NC1C (centres undefined)	·	–	·	·	–
CCN(CC)CCN1C(=O)C(=O)/C(=C(/O)c2ccc(S(=O)(=O)N3CCOCC3)cc2)C1c1ccc(C(C)(C)C)cc1 (centres undefined)	·	–	·	·	·
